Assay results: ChEMBL document CHEMBL3588843, “Synthesis of C-5″ and C-6″-modified α-GalCer analogues as iNKT-cell agonists” (Bioorg Med Chem, 2015)
Activity calls are given as the source filed them. The rule behind the calls is not given here.

Legend:
[1] = test system: Mus musculus; assay: In vivo activation of iNKT cells in C57BL/6 mouse assessed as stimulation of IL4 production in serum at 5 ug, ip after 4 hrs by ELISA; format: functional, organism-based
Method in brief: (§1)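 C57BL/6 mice, 5–12 weeks old, in-house bred or purchased. Glycolipid dissolved in PBS with DMSO, given intraperitoneally at 5 μg per mouse. Mice bled 4 h (IL-4) and 16 h (IFN-γ) after injection; cytokines measured in serum. At least 2 separate experiments, 5–8 mice per group per glycolipid.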

[2] = test system: Mus musculus; assay: In vivo activation of iNKT cells in C57BL/6 mouse assessed as stimulation of IFNgamma production in serum at 5 ug, ip after 16 hrs by ELISA relative to alpha-GalCer; format: functional, organism-based; method in brief: as §1

SMILES	Activity [1]	Activity [2]
CCCCCCCCCCCCCCCCCCCCCCCCCC(=O)N[C@@H](CO[C@H]1O[C@H](COC(=O)Nc2ccncc2)[C@H](O)[C@H](O)[C@H]1O)[C@H](O)[C@H](O)CCCCCCCCCCCCCC	Active	Active
CCCCCCCCCCCCCCCCCCCCCCCCCC(=O)N[C@@H](CO[C@H]1O[C@H](C(=O)Nc2ccc(Cl)c(Cl)c2)[C@H](O)[C@H](O)[C@H]1O)[C@H](O)[C@H](O)CCCCCCCCCCCCCC	inactive	inactive
CCCCCCCCCCCCCCCCCCCCCCCCCC(=O)N[C@@H](CO[C@H]1O[C@H](C(=O)NCCc2ccccc2)[C@H](O)[C@H](O)[C@H]1O)[C@H](O)[C@H](O)CCCCCCCCCCCCCC	inactive	inactive
CCCCCCCCCCCCCCCCCCCCCCCCCC(=O)N[C@@H](CO[C@H]1O[C@H](C(=O)NCc2ccc(Cl)c(Cl)c2)[C@H](O)[C@H](O)[C@H]1O)[C@H](O)[C@H](O)CCCCCCCCCCCCCC	inactive	inactive
CCCCCCCCCCCCCCCCCCCCCCCCCC(=O)N[C@@H](CO[C@H]1O[C@H](C(=O)NCc2cccc3ccccc23)[C@H](O)[C@H](O)[C@H]1O)[C@H](O)[C@H](O)CCCCCCCCCCCCCC	inactive	inactive
CCCCCCCCCCCCCCCCCCCCCCCCCC(=O)N[C@@H](CO[C@H]1O[C@H](COC(=O)Nc2ccc(Cl)cc2)[C@H](O)[C@H](O)[C@H]1O)[C@H](O)[C@H](O)CCCCCCCCCCCCCC	Active	Active
CCCCCCCCCCCCCCCCCCCCCCCCCC(=O)N[C@@H](CO[C@H]1O[C@H](C(=O)Nc2ccccc2)[C@H](O)[C@H](O)[C@H]1O)[C@H](O)[C@H](O)CCCCCCCCCCCCCC	inactive	Active
CCCCCCCCCCCCCCCCCCCCCCCCCC(=O)N[C@@H](CO[C@H]1O[C@H](COC(=O)Nc2cccc3ccccc23)[C@H](O)[C@H](O)[C@H]1O)[C@H](O)[C@H](O)CCCCCCCCCCCCCC	Active	Active
CCCCCCCCCCCCCCCCCCCCCCCCCC(=O)N[C@@H](CO[C@H]1O[C@H](C(=O)NCc2ccccc2)[C@H](O)[C@H](O)[C@H]1O)[C@H](O)[C@H](O)CCCCCCCCCCCCCC	inactive	inactive
CCCCCCCCCCCCCCCCCCCCCCCCCC(=O)N[C@@H](CO[C@H]1O[C@H](C(=O)NCc2ccsc2)[C@H](O)[C@H](O)[C@H]1O)[C@H](O)[C@H](O)CCCCCCCCCCCCCC	inactive	Active
